Here are results for five compounds from paper PMC12415690 (RSC Advances, 2025).

For series [1], the system named is M. tuberculosis H37Rv strain (ATCC 27294). Briefly: Antitubercular activity, microplate Alamar Blue assay. The class given is cell-based. The following applies: Mycobacterium tuberculosis, ATCC27294|H37RV, read-out: MIC μM. For orientation: Resazurin is reduced to fluorescent resorufin, in cell work by metabolically active cells.
The subject of a further series is E. coli (ATCC 25922). Briefly: Antibacterial zone of inhibition. Type of series: cell-based. As to conditions: Escherichia coli, ATCC25922, read-out: Zone of inhibition in mm, E. coli (ATCC 25922). The method, boiled down: (§1)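 Sterilised nutrient agar, […], was seeded with 18–24 h bacterial subcultures, mixed and poured into Petri dishes. Once the agar set, 6 mm wells were cut with a sterile cork borer and filled with test compound dissolved in DMSO at 100 μg mL−1. Plates were incubated at 37 °C for 24–48 h, and inhibition zones around each well were measured in mm. Ciprofloxacin was the reference standard.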

The test system of another series is B. subtilis (ATCC 6051). As to the kind of experiment: Antibacterial zone of inhibition. The class given is cell-based, Bacillus subtilis. As to conditions: 100 μg mL^−1; for zone of inhibition at 100 µg/mL: Bacillus subtilis, ATCC6051, read-out: Zone of inhibition in mm, B. subtilis (ATCC 6051), Gram positive. In outline: as §1
Series [2] relates to P. aeruginosa (ATCC 27853). Briefly: Antibacterial zone of inhibition. Type of series: cell-based. As to conditions: Pseudomonas aeruginosa, ATCC27853, read-out: Zone of inhibition in mm, P. aeruginosa (ATCC 27853). In outline: as §1
Another series concerns S. aureus (ATCC 23235). Briefly: Antibacterial zone of inhibition. As to conditions: Staphylococcus aureus, ATCC23235, read-out: Zone of inhibition in mm, S. aureus (ATCC 23235). The class given is cell-based. The method, boiled down: as §1
The subject of series [3] is dormant M. tuberculosis H37Ra. As to conditions: cited from earlier work.
The test system of a further series is M.tb H37Rv. The following applies: H37Rv strain; cited from earlier work.
Series [4] deals with Mycobacterium tuberculosis. As to conditions: cited from earlier work.

Converted amounts (≈) assume the structure as drawn. Where two headings read alike, the source gives them in different places.

On to `CCOC(=O)c1sc(N/N=C/c2c(-c3ccc(OC)cc3)nc3ncccn23)nc1C` [Compound K2, Ethyl(E)-2-(2-((2-(4-methoxyphenyl)imidazo[1,2-a]pyrimidin-3-yl)methylene)hydrazineyl)-4-methylthiazole-5-carboxylate], for which the minimal inhibitory concentration (MIC) (as a rule, the lowest concentration found to suppress growth) in [1] is 3.66 µM (≈ 1.6 µg/mL). Moreover, the zone of inhibition (as a rule, the size of the clear area around the sample on an inoculated plate) at 100 µg/mL in the series on E. coli (ATCC 25922) is 18 mm; in the series on B. subtilis (ATCC 6051), 15 to 20 mm; in series [2], 18 mm; in the series on S. aureus (ATCC 23235) it was 15 mm. For the same compound, the “Cytotoxicity in VERO cells” value with VERO cell lines is given as “non-toxic profiles”. In addition, the “Zone of inhibition in mm, B. subtilis (ATCC 6051)” value in the series on B. subtilis (ATCC 6051) (Gram positive) was found to be 15 mm.

As for `CCOC(=O)c1nc(-c2ccc(C#N)cc2)sc1C1CCCCC1` [ethyl 2-(4-cyanophenyl)-5-cyclohexylthiazole-4-carboxylate], the “inhibition against dormant M. tuberculosis H37Ra” value in series [3] is 91%. Also, the minimal inhibitory concentration (MIC) in the series with M.tb H37Rv is 2.1 µg/mL (≈ 6.17 µM).

`CCOC(=O)c1sc(N/N=C/c2c(-c3ccc(F)cc3)nc3ncccn23)nc1C` [Compound K3, Ethyl(E)-2-(2-((2-(4-fluorophenyl)imidazo[1,2-a]pyrimidin-3-yl)methylene)hydrazineyl)-4-methylthiazole-5-carboxylate]: in series [1], the MIC worked out at 3.77 µM (≈ 1.6 µg/mL). In addition, the zone of inhibition at 100 µg/mL turned out to be 20 mm in the series on E. coli (ATCC 25922), 13 mm in the series with B. subtilis (ATCC 6051), 11 mm in series [2] and 17 mm with S. aureus (ATCC 23235). The “Cytotoxicity in VERO cells” value with VERO cell lines is “non-toxic profiles”.

As for `Cc1csc(C(C)(O)c2nnc(Nc3cccc(Br)n3)s2)n1` (centres unmarked) [1-(5-((6-bromopyridin-2-yl)amino)-1,3,4-thiadiazol-2-yl)-1-(4-methylthiazol-2-yl)ethanol], the MIC in [4] (thiazole-thiadiazole hybrids) was 1 µM.

With `O=[N+]([O-])c1ccc(-c2csc(N/N=C/C=C(\Cl)c3ccc(Cl)cc3)n2)cc1` [2-((E)-2-((Z)-3-chloro-3-(4-chlorophenyl)allylidene)hydrazinyl)-4-(4-nitrophenyl)thiazole], in series [4] ((E)-2-(2-allylidenehydrazinyl)thiazole derivatives), the minimal inhibitory concentration (MIC) is 6.5 µg/mL.
